According to PubChem BioAssay AID624070 (Broad Institute, 2012):
Inconclusive results are not listed. The source made the active and inactive calls.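 How the source made its calls: active means fitted curve crosses -35% change at a dose up to twice the top valid dose; inconclusive means flat fit showing 30 to 70% drop, or poor fit; inactive means the rest, including rises or flat curves.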

Test: P. aeruginosa growth delay under iron chelation, dose response, whole organism, absorbance 405 nm, EDDHA, dry powder, set 5 (AID 624070)
Procedure, shortened: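 Assay system: Pseudomonas aeruginosa strain ATCC 15692, whole bacterial cells; incubation: 24–30 h exposure, 37 °C; technique: 405 nm absorbance, pyoverdine; reagent: 2 µM EDDHA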

| SMILES | outcome |
| --- | --- |
| N#CC1c2ccc(Cl)cc2CCc2cccnc21 (stereo not drawn) | inactive |
| COCCC(C#N)c1ccc(Cl)cc1 (stereo not drawn) | inactive |
| N#CC(c1ccc(Cl)cc1)N1CCCC1 (stereo not drawn) | inactive |
| COCCOCCC(C#N)c1ccc(Cl)cc1 (stereo not drawn) | inactive |
| CCCCC(C#N)c1ccc(F)cc1 (stereo not drawn) | inactive |
| COCCOCCC(C#N)c1ccc(F)cc1 (stereo not drawn) | inactive |
| CN(C)CCCC(C#N)c1ccc(Cl)cc1 (stereo not drawn) | inactive |
| Clc1ccc(C(c2cccc(Cl)n2)c2nn[nH]n2)cc1 (stereo not drawn) | inactive |
| COCCC(C#N)c1ccc(F)cc1 (stereo not drawn) | inactive |
| N#Cc1cccc(C(C#N)c2ccc(F)cc2)n1 (stereo not drawn) | inactive |
| COCCNC(C#N)c1ccc(Cl)cc1 (stereo not drawn) | inactive |
| CCCCC(C#N)c1ccc(Cl)cn1 (stereo not drawn) | inactive |
| N#CC(c1ccc(F)cc1)c1cccc(Cl)n1 (stereo not drawn) | inactive |
| CCCCC(C#N)c1ccc(F)cn1 (stereo not drawn) | inactive |
| N#CC(c1ccc(C(F)(F)F)c(Cl)n1)c1ccccc1OC(F)(F)F (stereo not drawn) | inactive |
| CCCCC(C#N)c1ccc(Cl)cc1 (stereo not drawn) | inactive |
| CCCCC(C#N)c1ccccn1 (stereo not drawn) | inactive |
| N#CC(c1ccc(Cl)cc1)c1ccccn1 (stereo not drawn) | inactive |
